From ChEMBL document CHEMBL4373700, “Synthesis and Structure-Activity Relationship Correlations of Gnidimacrin Derivatives as Potent HIV-1 Inhibitors and HIV Latency Reversing Agents” (J Med Chem, 2019) come the findings set out here.

Active and inactive are the calls of the source. The calls are words filed in the database; no cut-off is given here.

Data set [1] in a line: Agonist activity at Protein kinase C in human MT4 cells infected with HIV-1 NL4-3 assessed as inhibition of viral replication measured on day 3 post-infection by Nano-Glo luciferase assay.
Data set [2] can be described thus: Half-life in Sprague-Dawley rat plasma at 0.05 mM measured up to 24 hrs by LCMS analysis. In kind it is ADME, cell-free. The conditions noted are these: 50 µM. Summed up: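 Sprague Dawley rat plasma (sodium heparin) prewarmed 10 min at 37 °C. Compound added from 5 mM DMSO stock to a final 0.05 mM. Samples taken at 0, 0.5, 1, 2, 4, 6, 10 and 24 h, deproteinized with 2 volumes MeOH, centrifuged and filtered. Analysis by LCMS (C18, isocratic, ESI). Mean of three independent experiments.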

The next data set has as its target Protein kinase C (PKC). The data set can be described thus: Agonist activity at Protein kinase C in human U1 cells infected with HIV-1 NL4-3 assessed as induction of HIV-1 p24 production after 72 hrs by ELISA. In kind it is cell-based. Summed up: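 Latency model: U1 cells (2 × 10^5 cells/mL) incubated with a range of compound concentrations at 37 °C for 72 h. p24 in the supernatant measured by ELISA. EC50 is the concentration giving 50% of maximal p24 induction, from nonlinear regression.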

In a further data set the test system is MT4. The experiment in a line: Cytotoxicity against human MT4 cells measured after 3 days by CytoTox-Glo assay. The data set is classed as cell-based. The conditions noted are these: mt4, 72 h. Summed up: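 MT4 cells cultured with a range of compound concentrations for 3 days. Viability by CytoTox-Glo, run per the manufacturer's protocol. CC50 is the concentration causing a 50% drop in viability.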

The target of data set [3] is Protein kinase C beta type (Homo sapiens) (UniProt P05771). The data set can be described thus: Agonist activity at Protein kinase C beta in human MT4 cells infected with HIV-1 NL4-3 assessed as inhibition of viral replication at 0.6 nM measured on day 3 post-infection by Nano-Glo luciferase assay relative to control. In kind it is cell-based. Summed up: (§1)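 Multicycle replication: MT4 cells (1 × 10^5 cells/mL) infected with HIV-1 NL4-3 NanoLuc-sec, 50 TCID50/well, with 0.6 nM or 2 nM PKC agonist, with or without enzastaurin at 0, 1/3 or 1 μM. Supernatant luciferase (Nano-Glo) read on day 3 post infection. Replication expressed relative to the no-compound control (100%). Duplicate assay.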
Chain of Protein kinase C beta type (Homo sapiens) (P05771 2-671 limits assumed): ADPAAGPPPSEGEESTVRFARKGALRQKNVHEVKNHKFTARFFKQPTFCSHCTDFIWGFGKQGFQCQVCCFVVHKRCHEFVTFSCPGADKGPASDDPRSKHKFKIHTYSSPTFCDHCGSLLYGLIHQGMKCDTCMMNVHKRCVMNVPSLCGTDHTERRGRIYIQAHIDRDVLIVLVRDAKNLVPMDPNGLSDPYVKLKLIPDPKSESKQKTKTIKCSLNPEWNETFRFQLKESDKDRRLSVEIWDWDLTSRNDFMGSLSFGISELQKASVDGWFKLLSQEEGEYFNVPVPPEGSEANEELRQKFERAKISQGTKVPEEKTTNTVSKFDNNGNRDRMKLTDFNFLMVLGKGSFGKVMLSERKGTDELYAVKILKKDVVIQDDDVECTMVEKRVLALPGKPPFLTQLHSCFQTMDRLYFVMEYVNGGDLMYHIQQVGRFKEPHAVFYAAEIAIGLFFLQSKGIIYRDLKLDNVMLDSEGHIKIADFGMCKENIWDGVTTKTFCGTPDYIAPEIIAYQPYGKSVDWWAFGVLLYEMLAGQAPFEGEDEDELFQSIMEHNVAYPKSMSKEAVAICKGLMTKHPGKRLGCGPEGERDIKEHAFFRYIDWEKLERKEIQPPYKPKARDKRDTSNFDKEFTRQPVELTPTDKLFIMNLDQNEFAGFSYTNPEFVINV

Data set [4] has the same target. The data set can be described thus: Agonist activity at Protein kinase C beta in human MT4 cells infected with HIV-1 NL4-3 assessed as inhibition of viral replication at 0.6 nM measured on day 3 post-infection in presence of PKCbeta antagonist enzastaurin by Nano-Glo luciferase assay. The data set is classed as cell-based. Summed up:
as §1

The target is the same in data set [5]. The data set can be described thus: Agonist activity at Protein kinase C beta in human MT4 cells infected with HIV-1 NL4-3 assessed as inhibition of viral replication at 2 nM measured on day 3 post-infection in presence of PKCbeta antagonist enzastaurin by Nano-Glo luciferase assay. The data set is classed as cell-based. Summed up:
as §1

The subject of data set [6] is Human immunodeficiency virus 1. The data set can be described thus: Antiviral activity against HIV 1 NL4-3 infected in human MT4 cells assessed as inhibition of replication treated 48 hrs post infection and measured on day 4 post infection by ELISA. The conditions noted are these: Human immunodeficiency virus 1, NL4-3, MT4. The data set is classed as functional.

For `C=C(C)[C@]12C[C@@H](COC(=O)c3ccccc3)[C@@]34OC5(O[C@@H]1[C@@H]3[C@@H]1O[C@]1(CO)[C@@H](O)[C@@]1(O)[C@H]4[C@H]([C@H](C)[C@@H]1OC(=O)c1ccccc1)[C@H](C)CCCCCCC5=O)O2`, in data set [1], the half-maximal inhibitory concentration (IC50) worked out at 0.14 nM. For the same molecule, the t1/2 in data set [2] was determined as 21.65 h. Further, the EC50 at Protein kinase C (PKC) came to 0.6 nM. For the same molecule, the CC50 with MT4 was > 1 nM.

In the case of `C=C(C)[C@]12C[C@@H](COC(=O)c3ccccc3)[C@@]34OC5(O[C@@H]1[C@@H]3[C@@H]1O[C@]1(CO)[C@@H](O)[C@@]1(O)[C@H]4[C@H]([C@H](C)[C@@H]1OC(=O)c1ccc3ccccc3c1)[C@H](C)CCCCCC[C@H]5O)O2`, in data set [1], the half-inhibitory concentration (IC50) was determined as 0.15 nM. In data set [2], this molecule displayed a t1/2 of 26.17 h. The CC50 in the data set on MT4 is > 1 nM.

On to `C=C(C)[C@]12C[C@@H](COC(=O)c3ccccc3)[C@@]34OC5(O[C@@H]1[C@@H]3[C@@H]1O[C@]1(CO)[C@@H](O)[C@@]1(O)[C@H]4[C@H]([C@H](C)[C@@H]1OC(=O)c1ccccc1)[C@H](C)CCCCCC[C@H]5O)O2`, for which the inhibition in data set [3] is 90%. In data set [1], the IC50 is on record as 0.13 nM. Also, in data set [2], the t1/2 stood at 21.77 h. Moreover, the outcome in data set [4] was inactive. Moreover, the EC50 on Protein kinase C (PKC) came out at 0.19 nM. Besides, in the data set on MT4, the CC50 is > 1 nM.

With `C=C(C)[C@]12C[C@@H](COC(=O)c3ccccc3)[C@@]34OC5(O[C@@H]1[C@@H]3[C@@H]1O[C@]1(CO)C(=O)[C@@]1(O)[C@H]4[C@H]([C@H](C)[C@@H]1OC(=O)c1ccccc1)[C@H](C)CCCCCC[C@H]5O)O2`, in data set [1], the IC50 is on record as > 1 nM. Further, the EC50 on Protein kinase C (PKC) is reported as > 3.9 nM. For the same molecule, the CC50 in the data set on MT4 is > 1 nM.

On to `C=C(C)[C@]12C[C@@H](COC(=O)c3ccccc3)[C@@]34OC5(O[C@@H]1[C@@H]3[C@@H]1O[C@]1(CO)[C@@H](O)[C@@]1(O)[C@H]4[C@H]([C@H](C)[C@@H]1OC(=O)c1ccncc1)[C@H](C)CCCCCC[C@H]5O)O2`, for which, in data set [5], the result was inactive. Besides, the 50% inhibitory concentration (IC50) in data set [1] came to 0.36 nM. Besides, the concentration for a half-maximal effect (EC50) on Protein kinase C (PKC) is given as 0.55 nM. In the data set on MT4, the CC50 was > 1 nM.

For `C=C(C)[C@]12C[C@@H](COC(=O)c3ccccc3)[C@@]34OC5(O[C@@H]1[C@@H]3[C@@H]1O[C@]1(COC(C)=O)[C@@H](O)[C@@]1(O)[C@H]4[C@H]([C@H](C)[C@@H]1OC(=O)c1ccccc1)[C@H](C)CCCCCC[C@H]5O)O2`, in data set [1], the half-inhibitory concentration (IC50) was > 1 nM. The cytotoxic concentration (CC50) with MT4 is > 1 nM.

As for `C=C(C)[C@]12C[C@@H](CO)[C@@]34OC5(O[C@@H]1[C@@H]3[C@@H]1O[C@]1(CO)[C@@H](O)[C@@]1(O)[C@H]4[C@H]([C@H](C)[C@@H]1O)[C@H](C)CCCCCC[C@H]5O)O2`, the IC50 in data set [1] is reported as > 1 nM. For the same molecule, the CC50 in the data set on MT4 was > 1 nM.

Regarding `C=C(C)[C@]12C[C@@H](COC(C)=O)[C@@]34OC5(O[C@@H]1[C@@H]3[C@@H]1O[C@]1(CO)[C@@H](O)[C@@]1(O)[C@H]4[C@H]([C@H](C)[C@@H]1OC(=O)c1ccccc1)[C@H](C)CCCCCC[C@H]5O)O2`, the IC90 in data set [6] came to 0.4 nM.

As to `C=C(C)[C@]12C[C@@H](COC(=O)c3ccccc3)[C@@]34OC5(O[C@@H]1[C@@H]3[C@@H]1O[C@]1(COC(=O)c1ccccc1)[C@@H](O)[C@@]1(O)[C@H]4[C@H]([C@H](C)[C@@H]1OC(=O)c1ccccc1)[C@H](C)CCCCCC[C@H]5OC(=O)c1ccccc1)O2`, the IC50 in data set [1] is > 1 nM. Further, in the data set on MT4, the CC50 was > 1 nM.

On to `C=C(C)[C@]12C[C@@H](COC(=O)c3ccccc3)[C@@]34OC5(O[C@@H]1[C@@H]3[C@@H]1O[C@]1(CO)[C@@H](O)[C@@]1(O)[C@H]4[C@H]([C@H](C)[C@@H]1OC(=O)c1ccc(OC)cc1)[C@H](C)CCCCCC[C@H]5O)O2`, for which, in data set [1], the IC50 came out at 0.17 nM. In addition, the cytotoxic concentration (CC50) in the data set with MT4 was > 1 nM.

Turning to `CC(C)[C@]12C[C@@H](COC(=O)c3ccccc3)[C@@]34OC5(O[C@@H]1[C@@H]3[C@@H]1O[C@]1(CO)[C@@H](O)[C@@]1(O)[C@H]4[C@H]([C@H](C)[C@@H]1OC(=O)c1ccccc1)[C@H](C)CCCCCC[C@H]5O)O2`, the IC50 in data set [1] is reported as 0.18 nM. For the same molecule, the CC50 in the data set with MT4 is > 1 nM.

For `C=C(C)[C@]12C[C@@H](COC(=O)c3ccccc3)[C@@]34OC5(O[C@@H]1[C@@H]3[C@@H]1O[C@]1(COC(=O)c1ccccc1)[C@@H](O)[C@@]1(O)[C@H]4[C@H]([C@H](C)[C@@H]1OC(=O)c1ccccc1)[C@H](C)CCCCCC[C@H]5O)O2`, the IC50 in data set [1] is > 1 nM. Further, in the data set on MT4, the half-maximal cytotoxic concentration (CC50) was > 1 nM.
